CAL PDZ FP-1 = blocks peptide binding to the human CAL PDZ domain; purified CAL PDZ, TMR-peptide fluorescence polarization, 1 h; inhibition, % at 24.9 µM; actives 0.92% (n = 300,000);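 active = mean inhibition of at least 30% with at least half of replicates also reaching 30%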;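 also: 0% = DMSO neutral control and 100% = excess unlabeled competitor peptide PRC23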
Tn7 DDE FP = disrupts Tn7 cyclic peptide binding to fibrin D-Dimer-E complex; inhibition, % at 8.3 µM; AID 720508; actives 0.13% (n = 370,000); FP displacement of FITC-Tn7 peptide from fibrin DD(E); 0% = median of compound wells per plate; P02675;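 active = inhibition above the mean of compounds falling within the control limits plus 3 SD of them, cut at about 14% in these data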;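 also: 0% = plate median of compound wells and 100% = 10 µM Aha-Tn7 peptide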
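Assay system: Human clot-derived fibrin DD(E) complex | Buffer or medium: Tris/NaCl/CaCl2 buffer, pH 7.8 | Repeats: One replicate per compound | Benchmarks: Aha-Tn7 high control | Measure: % inhibition scaled between sample-field median and high-control FP | Schedule: 10 min plus 3 h, room temperature | Signal: Fluorescence polarization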
ARNT-TACC3 inh = disruptors of human ARNT/TACC3 interaction | AlphaScreen His-ARNT PAS-B/GST-TACC3 binding, luminescence; TACC3 fragment carries E629A point mutation | inhibition, % at 9.99 µM | actives 0.66% (n = 390,000);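 active = mean inhibition of replicates at least 50% and at least half of replicates each reaching 50%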;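 also: 0% = complete ARNT plus TACC3 wells and 100% = ARNT alone without TACC3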
GRK2 aptamer HTS = human GRK2 inhibition via aptamer displacement; P25098; bead flow cytometry, FAM-aptamer displacement from GRK2; inhibition of aptamer binding, % at 10 µM; actives 0.59% (n = 330,000); AID 488847;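 active = inhibition of aptamer binding above 40%, roughly 3 SD of noise, on plates passing a quality check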;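 also: median bead fluorescence of bound FAM aptamer so fluorescent compounds give negative values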
Target sequence (P25098 whole entry, looked up): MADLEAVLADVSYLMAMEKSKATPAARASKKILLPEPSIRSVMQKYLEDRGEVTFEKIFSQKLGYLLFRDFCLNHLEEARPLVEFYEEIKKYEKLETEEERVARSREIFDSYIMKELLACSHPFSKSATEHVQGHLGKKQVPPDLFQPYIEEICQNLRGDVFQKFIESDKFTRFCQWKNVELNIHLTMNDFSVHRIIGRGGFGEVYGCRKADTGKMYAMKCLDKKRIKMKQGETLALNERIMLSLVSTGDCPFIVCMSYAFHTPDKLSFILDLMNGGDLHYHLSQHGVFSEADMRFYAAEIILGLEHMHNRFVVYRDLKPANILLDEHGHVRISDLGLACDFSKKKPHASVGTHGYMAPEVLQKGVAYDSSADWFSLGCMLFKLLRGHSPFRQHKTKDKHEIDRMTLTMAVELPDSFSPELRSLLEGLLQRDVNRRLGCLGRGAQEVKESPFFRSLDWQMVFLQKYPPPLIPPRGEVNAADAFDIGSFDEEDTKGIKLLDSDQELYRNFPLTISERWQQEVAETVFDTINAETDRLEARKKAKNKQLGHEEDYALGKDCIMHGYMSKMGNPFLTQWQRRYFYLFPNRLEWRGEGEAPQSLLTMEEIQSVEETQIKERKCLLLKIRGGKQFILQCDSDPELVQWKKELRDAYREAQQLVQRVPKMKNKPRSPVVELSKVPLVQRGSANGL
CAL PDZ FP-2 = inhibitors of human CAL PDZ peptide binding; Q9HD26; purified CAL PDZ, TMR-peptide fluorescence polarization, 1 h; inhibition, % at 20 µM; actives 0.02% (n = 330,000); AID 504414;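 active = highest replicate inhibition of at least 40%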;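 also: plate controls were DMSO neutral control wells for no effect and unlabeled competitor peptide control wells for full effect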
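Read-out basis: mP drop reported as inhibition | Assay system: Tagged CAL PDZ protein CerCALP, purified | Benchmarks: Unlabelled peptide for full inhibition, DMSO wells as neutral | Schedule: 1 h incubation at room temperature before polarization reading | Buffer or medium: Sodium phosphate/NaCl buffer pH 7.4 with TCEP, IgG, Thesit | Doses: Single point, 20 µM | Measured by: Fluorescence polarization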
Tn6 DDE FP = disrupts Tn6 cyclic peptide binding to fibrin D-Dimer-E complex | actives 0.21% (n = 370,000) | Fibrin DD(E) TRITC-Tn6 fluorescence polarization displacement | inhibition, % at 8.3 µM | AID 720509;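 active = inhibition above a per-campaign cutoff: mean of compounds within control limits plus 3 SD, cut at about 15% in these data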;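 also: 0% = median of all compound wells on the plate and 100% = blocking peptide control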
An asterisk follows results filed as active; . = not tested or not shown; ! = not active in a repeat. Hits are enriched below; roughly 1.8% of the tested compounds scored in any of these assays.

SMILES	CAL PDZ FP-1	Tn7 DDE FP	ARNT-TACC3 inh	GRK2 aptamer HTS	CAL PDZ FP-2	Tn6 DDE FP
N#C/C(=C\c1c(N2CCN(c3ccccc3)CC2)nc2ccccn2c1=O)S(=O)(=O)c1ccccc1	-0.5	2.7	-3.4	4.0	-1.7	-1.5
COc1ccc(NC(=O)N(C)C[C@@H]2OCCCC[C@H](C)Oc3ccc(NC(=O)Nc4cccc5ccccc45)cc3C(=O)N([C@@H](C)CO)C[C@H]2C)cc1	.	.	-3.5	.	.	.
COc1ccc(CC(=O)NCC2CCCN(Cc3ccc(OC(F)(F)F)cc3)C2)cc1 (stereo not given)	63.4*	3.8	-3.5	0.0	-4.0	-8.0
N#Cc1ccc(Cn2ccc3ccc(-c4ccc5ccn(C(=O)C6CCC6)c5c4)cc32)cc1	.	3.1	.	.	.	2.6
O=Cc1ccc2ccc3cccnc3c2n1	55.0*	-1.3	66.9*	6.0	-0.8	3.6
Cc1ccc(S(=O)(=O)N[C@H]2CC[C@H](CCn3cc(C4(O)CCCC4)nn3)O[C@H]2CO)cc1	.	.	-9.7	.	.	.
COc1cc2nc(Nc3ccc(C)c(C)c3)nc(N)c2cc1OC	-3.4	2.3	50.2*	0.0	1.6	3.7
Cc1ccc(S(=O)(=O)Nc2cccc(-n3cnnn3)c2)cc1	53.4*	-1.8	0.1	0.0	0.1	3.2
O=C(COC(=O)c1ccc(Cl)nc1)Nc1ccc(N2CCCCC2)cc1	41.2*	-4.7	0.1	0.0	.	4.3
Cc1ccc(NC(=O)CSc2nnc(NC(=O)c3ccco3)s2)cc1	0.3	-3.2	-10.3	1.0	-0.6	4.1
O=C(C[C@@H]1C[C@@H]2c3cc(NS(=O)(=O)c4ccc(F)cc4)ccc3O[C@@H]2[C@H](CO)O1)NCc1cccnc1	.	.	-4.5	.	.	.
COc1ccc(-c2cnc3c(c2)C(=O)N([C@@H](C)CO)C[C@@H](C)[C@H](CN(C)Cc2ccccn2)O3)cc1	.	.	5.2	.	.	.
CC(C)Cc1nnc(NC(=O)CCC(=O)N2CCOCC2)s1	-0.2	8.4	-0.6	3.0	-0.4	-0.2
COc1ccccc1CNC(=O)C[C@@H]1CC[C@@H]2[C@H](COc3ccc(NS(=O)(=O)c4ccc(C)cc4)cc3C(=O)N2C)O1	.	.	3.3	.	.	.
COc1cc(CNCc2ccccn2)ccc1OCc1ccccc1Cl	0.1	-2.6	30.4	0.0	-0.4	4.7
Cc1ccc(S(=O)(=O)N[C@@H]2CC[C@H](CC(=O)N3CCC(Cc4ccccc4)CC3)O[C@H]2CO)cc1	.	.	-6.9	.	.	.
FC(F)(F)c1cnc(Oc2ccccc2-c2nnco2)c(Cl)c1	-0.8	-1.8	8.3	58.0*	0.4	2.8
Cc1cc(C)cc(-c2nnc(SCC(=O)Nc3cc(C)on3)o2)c1	-4.1	1.7	38.6	.	-1.9	5.3
COC(=O)CCC(C(=O)CN1C(=O)c2ccccc2C1=O)N1C(=O)c2ccccc2C1=O (stereo not given)	-2.3	-2.1	-5.0	.	-0.4	-2.5
COc1ccc(C(=O)OCCOc2cccc(Cl)c2)cc1S(=O)(=O)N1CCOCC1	5.4	-0.9	-3.3	0.0	-4.3	5.4
Cc1cc(C(=O)COC(=O)c2ccc(N)c([N+](=O)[O-])c2)c(C)n1Cc1ccc2c(c1)OCO2	123.4*	-1.8	-0.1	0.0	0.0	3.3
CCOc1ccc2nc(/N=C/c3c(C)[nH]n(-c4ccccc4)c3=O)sc2c1	-1.9	1.9	27.4*	3.0	-1.0	6.3
CCc1ccc(CN(C)Cc2nc(Cc3cccc(C(F)(F)F)c3)no2)nc1	1.4	-13.6	17.8	1.0	-0.4	-0.4
S=C(NCCCn1ccnc1)Nc1cccc(Cl)c1	-18.0	7.0	41.6*	0.0	-1.1	-3.6
O=C1C=C(Nc2ccc(O)cc2)CC(c2ccco2)C1 (stereo not given)	-0.7	-2.6	-16.6	3.0	-0.3	-6.5
SMILES	CAL PDZ FP-1	Tn7 DDE FP	ARNT-TACC3 inh	GRK2 aptamer HTS	CAL PDZ FP-2	Tn6 DDE FP
CC1=NN(c2ccc(C(=O)O)c(N)c2)C(=O)C1	15.8	-0.4	46.9*	0.0	0.6	-1.4
COc1cccc(/C=C/C(=O)NCc2ccc(S(N)(=O)=O)cc2)c1	-5.3	6.9	-7.6	1.0	-1.1	5.9
CCc1ccc2nc3n[nH]c(N)c3cc2c1	-1.5	-0.5	-2.3	28.0	-0.2	11.1
Clc1ccc(C2=CC(c3ccco3)n3ncnc3N2)cc1 (stereo not given)	-0.1	15.8*	-14.2	4.0	1.7	-3.0
CCCC(=O)Nc1ccc2c(c1)C(=O)N(C)C[C@@H](OC)[C@@H](C)CN(C(=O)CN(C)C)[C@@H](C)CO2	.	.	-4.1	.	.	.
COc1ccc(NC(=O)Cn2nc(C)c3ccccc3c2=O)cc1	37.1*	-0.7	-2.9	1.0	33.0	4.5
CCC(C)Nc1nc(-c2ccccn2)nc2ccccc12 (stereo not given)	-2.1	4.0	62.2*	0.0	-0.5	-0.6
COC(=O)C1=CN(Cc2ccc(OC)c(OC)c2)C=C(C(=O)OC)C1c1cccc(F)c1	57.9*	-9.1	-3.0	2.0	-15.0	1.6
COc1ccc(CC(=O)Cc2ccc(OC)c(OC)c2)cc1OC	.	14.1*	.	.	.	0.6
O=C(NCc1ccccn1)c1cn(Cc2ccccc2)nn1	104.9*	-6.8	-2.0	0.0	.	-1.6
COc1ccc(Cl)cc1N1C(=O)c2cccnc2C1=O	26.1	1.5	-0.6	0.0	-0.5	1.3
N#C/C(=C\c1ccncc1)C(N)=O	-3.3	-4.9	-0.3	0.0	-0.2	4.1
Cc1ccc(C(=O)Nc2ccccn2)cc1S(=O)(=O)N1CCOCC1	7.3	5.0	3.5	0.0	-1.1	3.3
O=C1CN2NC(=S)N(c3ccccc3)C2=CN1c1ccc(Cl)cc1	114.7*	2.4	-3.9	0.0	-0.9	2.7
CC(=O)c1cn(C)c(=O)c2ccccc12	-26.5	3.8	-1.1	2.0	-0.2	1.7
Cc1cccc(S(=O)(=O)Nc2nc3ccccc3nc2OC(C)C)c1	0.0	-1.1	-19.2	58.0*	-1.1	3.5
CCN(C(=O)COc1ccccc1)C1CCCCC1	-1.6	5.1	-7.6	0.0	-1.0	-4.9
CC(NC1=CC(=O)c2cccnc2C1=O)C(O)c1ccccc1 (stereo not given)	-6.9	-9.5	47.4*	.	1.3	6.0
O=S(=O)(N[C@H]1CC[C@H](CCn2cc(-c3cccc(F)c3)nn2)O[C@H]1CO)c1ccccc1	.	.	-0.9	.	.	.
CSCCC(NC(N)=O)C(=O)NCc1cccc(Cl)c1 (stereo not given)	5.9	-7.0	-1.7	0.0	-2.1	-8.2
COc1cccc(NC(C(=O)Nc2cccc(C(C)=O)c2)c2ccccc2)c1 (stereo not given)	-4.1	-1.4	.	0.0	-3.0	-1.9
COc1ccc(NC(=O)N[C@@H]2CC[C@@H](CCn3cc(-c4ccccn4)nn3)O[C@H]2CO)cc1	.	.	61.4*	.	.	.

Assay outcomes (PubChem BioAssay)
